Results published in ChEMBL document CHEMBL4680306, “The 3-D conformational shape of N-naphthyl-cyclopenta[d]pyrimidines affects their potency as microtubule targeting agents and their antitumor activity” (Bioorg Med Chem, 2021).
Active and inactive are the calls of the source. The calls are words filed in the database; no cut-off is given here.

What was measured:
A10 [1] = test: Potency index, ratio of CA-4 IC50 to test compound IC50 for induction of microtubule depolymerisation in rat A-10 cell line measured after 18 hrs by indirect immunofluorescence method
A10 [2] = test: Induction of microtubule depolymerisation in rat A-10 cell line at 40 uM measured after 18 hrs by indirect immunofluorescence method
MDA-MB-435 [3] = test: Antiproliferative activity against human MDA-MB-435 cell line assessed as inhibition of cell proliferation at 10 uM measured after 48 hrs by SRB assay; type: functional
[4] = Induction of microtubule depolymerisation in rat A-10 cell line measured after 18 hrs by indirect immunofluorescence method; conditions: a10
Method in brief: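 Rat A-10 cells, chosen because they arrest in interphase without significant mitotic accumulation, were exposed to compounds for 18 h. Cellular microtubules were then visualized by indirect immunofluorescence. EC50 values come from at least three independent experiments.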

[5] = Inhibition of bovine tubulin polymerization assessed as reduction in extent of assembly preincubated for 15 mins followed by addition of reaction mixture measured after 20 mins by turbidimetric assay; set-up: species or system Bos taurus
Method in brief: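 After chilling, GTP was added (0.4 mM final). Turbidity at 350 nm was read after a jump from 0 °C to 30 °C.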

U-251 [6] = test: Cytotoxicity against human U251 cell line assessed as inhibition of cell growth after 48 hrs by SRB assay; type: functional, cell-based; conditions: U-251, 48 h
SW-620 = test: Cytotoxicity against human SW-620 cells assessed as inhibition of cell growth measured after 48 hrs by SRB assay; type: functional
OVCAR-8 = test: Cytotoxicity against human OVCAR-8 cells assessed as inhibition of cell growth measured after 48 hrs by SRB assay; type: functional
NCI-H23 = test: Cytotoxicity against human NCI-H23 cells assessed as inhibition of cell growth measured after 48 hrs by SRB assay; type: functional
BT-549 = test: Cytotoxicity against human BT-549 cells assessed as inhibition of cell growth measured after 48 hrs by SRB assay; type: functional
OVCAR-5 = test: Cytotoxicity against human OVCAR-5 cells assessed as inhibition of cell growth measured after 48 hrs by SRB assay; type: functional
HL-60(TB) = test: Cytotoxicity against human HL-60(TB) cells assessed as inhibition of cell growth measured after 48 hrs by SRB assay; type: functional
[7] = Cytotoxicity against human SK-MEL-5 cells assessed as inhibition of cell growth measured after 48 hrs by SRB assay; type: functional
SNB-19 = test: Cytotoxicity against human SNB-19 cells assessed as inhibition of cell growth measured after 48 hrs by SRB assay; type: functional
EKVX = test: Cytotoxicity against human EKVX cells assessed as inhibition of cell growth measured after 48 hrs by SRB assay; type: functional
OVCAR-4 = test: Cytotoxicity against human OVCAR-4 cells assessed as inhibition of cell growth measured after 48 hrs by SRB assay; type: functional
HOP-92 = test: Cytotoxicity against human HOP-92 cells assessed as inhibition of cell growth measured after 48 hrs by SRB assay; type: functional
OVCAR-3 = test: Cytotoxicity against human OVCAR-3 cells assessed as inhibition of cell growth measured after 48 hrs by SRB assay; type: functional
SK-MEL-28 = test: Cytotoxicity against human SK-MEL-28 cells assessed as inhibition of cell growth measured after 48 hrs by SRB assay; type: functional
SF-539 = test: Cytotoxicity against human SF-539 cells assessed as inhibition of cell growth measured after 48 hrs by SRB assay; type: functional
SR = test: Cytotoxicity against human SR cells assessed as inhibition of cell growth measured after 48 hrs by SRB assay; type: functional
HT-29 = test: Cytotoxicity against human HT-29 cells assessed as inhibition of cell growth measured after 48 hrs by SRB assay; type: functional
SF-268 = test: Cytotoxicity against human SF-268 cells assessed as inhibition of cell growth measured after 48 hrs by SRB assay; type: functional
PC-3 = test: Cytotoxicity against human PC-3 cells assessed as inhibition of cell growth measured after 48 hrs by SRB assay; type: functional
786-0 = test: Cytotoxicity against human 786-0 cells assessed as inhibition of cell growth measured after 48 hrs by SRB assay; type: functional
M14 = test: Cytotoxicity against human M14 cells assessed as inhibition of cell growth measured after 48 hrs by SRB assay; type: functional
KM12 = test: Cytotoxicity against human KM12 cells assessed as inhibition of cell growth measured after 48 hrs by SRB assay; type: functional
DU-145 = test: Cytotoxicity against human DU-145 cells assessed as inhibition of cell growth measured after 48 hrs by SRB assay; type: functional
NCI/ADR-RES = test: Cytotoxicity against human NCI/ADR-RES cells assessed as inhibition of cell growth measured after 48 hrs by SRB assay; type: functional
NCI-H460 = test: Cytotoxicity against human NCI-H460 cells assessed as inhibition of cell growth measured after 48 hrs by SRB assay; type: functional
MOLT-4 = test: Cytotoxicity against human MOLT-4 cells assessed as inhibition of cell growth measured after 48 hrs by SRB assay; type: functional
CCRF-CEM = test: Cytotoxicity against human CCRF-CEM cells assessed as inhibition of cell growth measured after 48 hrs by SRB assay; type: functional
HCT-116 = test: Cytotoxicity against human HCT-116 cells assessed as inhibition of cell growth measured after 48 hrs by SRB assay; type: functional
IGROV-1 = test: Cytotoxicity against human IGROV-1 cells assessed as inhibition of cell growth measured after 48 hrs by SRB assay; type: functional
T47D = test: Cytotoxicity against human T47D cells assessed as inhibition of cell growth measured after 48 hrs by SRB assay; type: functional
Hs-578T = test: Cytotoxicity against human Hs-578T cells assessed as inhibition of cell growth measured after 48 hrs by SRB assay; type: functional
SN12C = test: Cytotoxicity against human SN12C cells assessed as inhibition of cell growth measured after 48 hrs by SRB assay; type: functional
A549 = test: Cytotoxicity against human A549 cells assessed as inhibition of cell growth measured after 48 hrs by SRB assay; type: functional
Malme-3M = test: Cytotoxicity against human Malme-3M cells assessed as inhibition of cell growth measured after 48 hrs by SRB assay; type: functional
HCC 2998 = test: Cytotoxicity against human HCC 2998 cells assessed as inhibition of cell growth measured after 48 hrs by SRB assay; type: functional
MDA-MB-435 [8] = test: Cytotoxicity against human MDA-MB-435 cells assessed as inhibition of cell growth measured after 48 hrs by SRB assay; type: functional
UACC-62 = test: Cytotoxicity against human UACC-62 cells assessed as inhibition of cell growth measured after 48 hrs by SRB assay; type: functional
NCI-H226 = test: Cytotoxicity against human NCI-H226 cells assessed as inhibition of cell growth measured after 48 hrs by SRB assay; type: functional
COLO 205 = test: Cytotoxicity against human COLO 205 cells assessed as inhibition of cell growth measured after 48 hrs by SRB assay; type: functional
MCF7 = test: Cytotoxicity against human MCF7 cells assessed as inhibition of cell growth measured after 48 hrs by SRB assay; type: functional
SF-295 = test: Cytotoxicity against human SF-295 cells assessed as inhibition of cell growth measured after 48 hrs by SRB assay; type: functional
U-251 [9] = test: Cytotoxicity against human U-251 cells assessed as inhibition of cell growth measured after 48 hrs by SRB assay; type: functional
SK-MEL-2 = test: Cytotoxicity against human SK-MEL-2 cells assessed as inhibition of cell growth measured after 48 hrs by SRB assay; type: functional
K562 = test: Cytotoxicity against human K562 cells assessed as inhibition of cell growth measured after 48 hrs by SRB assay; type: functional
HOP-62 = test: Cytotoxicity against human HOP-62 cells assessed as inhibition of cell growth measured after 48 hrs by SRB assay; type: functional
A498 = test: Cytotoxicity against human A498 cells assessed as inhibition of cell growth measured after 48 hrs by SRB assay; type: functional
SK-OV-3 [10] = test: Cytotoxicity against human SK-OV-3 cells assessed as inhibition of cell growth measured after 48 hrs by SRB assay; type: functional
SNB-75 = test: Cytotoxicity against human SNB-75 cells assessed as inhibition of cell growth measured after 48 hrs by SRB assay; type: functional
LOX IMVI = test: Cytotoxicity against human LOX IMVI cells assessed as inhibition of cell growth measured after 48 hrs by SRB assay; type: functional
[11] = Relative resistance, ratio of IC50 for inhibition of beta3 Tubulin (unknown origin) expressed in human HeLa cell line assessed as inhibition of cell proliferation to IC50 antiproliferative activity against human HeLa cells
MDA-MB-435 [12] = test: Antiproliferative activity against human MDA-MB-435 cell line assessed as inhibition of cell proliferation measured after 48 hrs by SRB assay; type: functional, cell-based; conditions: MDA-MB-435, 48 h
Method in brief: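 MDA-MB-435 melanoma cells were assessed by sulforhodamine B assay. IC50 is the mean ± SD of at least three independent experiments, each run in triplicate.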

[13] = Antiproliferative activity against human SK-OV-3 MDR-1-6/6 cells expressing Pgp assessed as decrease in cell growth measured after 48 hrs by SRB method; type: functional; conditions: SK-OV-3, 48 h
SK-OV-3 [14] = test: Antiproliferative activity against human SK-OV-3 cells assessed as decrease in cell growth measured after 48 hrs by SRB method; type: functional, cell-based; conditions: SK-OV-3, 48 h
HeLa = test: Antiproliferative activity against human HeLa cells assessed as decrease in cell growth measured after 48 hrs by SRB method; type: functional, cell-based
[15] = Relative resistance, ratio of IC50 for antiproliferative activity against human SK-OV-3 MDR-1-6/6 cells expressing Pgp to IC50 antiproliferative activity against human SK-OV-3 cells; type: functional
Bos taurus [16] = species: Bos taurus; test: Inhibition of [3H]colchicine binding to bovine tubulin at 1 uM measured after 10 mins by scintillation counting
Method in brief: (§1)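 Purified bovine brain tubulin at 1.0 µM was mixed with 5.0 µM [3H]colchicine and inhibitor, plus components that stabilize colchicine binding, in 5% DMSO; tubulin was added last, on ice. Binding ran 10 min at 37 °C and was stopped with ice water. Mixtures were filtered through stacked DEAE-cellulose filters, and bound radiolabel was measured by scintillation counting.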

Bos taurus [17] = species: Bos taurus; test: Inhibition of [3H]colchicine binding to bovine tubulin at 5 uM measured after 10 mins by scintillation counting; method in brief: as §1

COc1ccc(Nc2nc(C)nc3c2CC(C)C3)cc1 (stereo not given)
Ratio IC50 (A10 [1]): 3
Activity (A10 [2]): inactive
inhibition at 10 µM (MDA-MB-435 [3]): 7%

COc1ccc2c(N(C)c3ncnc4c3CCC4)cccc2c1
EC50 [4]: > 10000 nM
IC50 [5]: > 20000 nM
IC50 (U-251 [6]): 133 nM

CC(=O)O[C@H]1C(=O)[C@@]2(C)[C@H]([C@H](OC(=O)c3ccccc3)[C@]3(O)C[C@H](OC(=O)[C@H](O)[C@@H](NC(=O)c4ccccc4)c4ccccc4)C(C)=C1C3(C)C)[C@]1(OC(C)=O)CO[C@@H]1C[C@@H]2O [PACLITAXEL]
GI50 (SW-620): 4 nM
GI50 (OVCAR-8): 7.9 nM
GI50 (NCI-H23): 6.3 nM
GI50 (BT-549): 4 nM
GI50 (OVCAR-5): 7.9 nM
GI50 (HL-60(TB)): 4 nM
GI50 [7]: 5 nM
GI50 (SNB-19): 10 nM
GI50 (EKVX): 79 nM
GI50 (OVCAR-4): 630 nM
GI50 (HOP-92): 25 nM
GI50 (OVCAR-3): 4 nM
GI50 (SK-MEL-28): 400 nM
GI50 (SF-539): 5 nM
GI50 (SR): 6.3 nM
GI50 (HT-29): 5 nM
GI50 (SF-268): 5 nM
GI50 (PC-3): 6.3 nM
GI50 (786-0): 39 nM
GI50 (M14): 5 nM
GI50 (KM12): 5 nM
GI50 (DU-145): 6.3 nM
GI50 (NCI/ADR-RES): 630 nM
GI50 (NCI-H460): 6.3 nM
GI50 (MOLT-4): 5 nM
GI50 (CCRF-CEM): 5 nM
GI50 (HCT-116): 4 nM
GI50 (IGROV-1): 6.3 nM
GI50 (T47D): 12.5 nM
GI50 (Hs-578T): 5 nM
GI50 (SN12C): 6.3 nM
GI50 (A549): 6.3 nM
GI50 (Malme-3M): 50 nM
GI50 (HCC 2998): 1 nM
GI50 (MDA-MB-435 [8]): 4 nM
GI50 (UACC-62): 5 nM
GI50 (NCI-H226): 3.9 nM
GI50 (COLO 205): 7.9 nM
GI50 (MCF7): 4 nM
GI50 (SF-295): 25 nM
GI50 (U-251 [9]): 6.3 nM
GI50 (SK-MEL-2): 400 nM
GI50 (K562): 6.3 nM
GI50 (HOP-62): 19 nM
GI50 (A498): 7.9 nM
GI50 (SK-OV-3 [10]): 6.3 nM
GI50 (SNB-75): 7.9 nM
GI50 (LOX IMVI): 5 nM

COc1cccc2cc(N(C)c3ncnc4c3CCC4)ccc12
Ratio IC50 [11]: 0.8
EC50 [4]: 184 nM
IC50 (MDA-MB-435 [12]): 34 nM
IC50 [13]: 74 nM
IC50 [5]: 1200 nM
IC50 (SK-OV-3 [14]): 37 nM
IC50 (HeLa): 56.4 nM
IC50 (U-251 [6]): 72.5 nM
Ratio IC50 [15]: 2
inhibition (Bos taurus [16]): 77%
inhibition (Bos taurus [17]): 93%

COc1ccc(/C=C\c2cc(OC)c(OC)c(OC)c2)cc1O [COMBRETASTATIN A4]
EC50 [4]: 13 nM
IC50 [13]: 6.6 nM

COc1cccc2c(N(C)c3nc(C)nc4c3CCC4)cccc12
Ratio IC50 [11]: 0.7
EC50 [4]: 3700 nM
IC50 (MDA-MB-435 [12]): 820 nM
IC50 [13]: 1300 nM
IC50 (SK-OV-3 [14]): 1200 nM
IC50 (HeLa): 1200 nM
IC50 (U-251 [6]): 38.9 nM
Ratio IC50 [15]: 1.1
